VIM-2 inhibitor: inhibitors of Pseudomonas aeruginosa VIM-2 metallo-beta-lactamase; AID 1527; purified VIM-2, nitrocefin hydrolysis, epi-absorbance fluorescence; inhibition, % at 5.6 µM; actives 0.89% (n = 290,000);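 active = inhibition above the mean of all tested compounds plus 3 SD, cutoff set per screening run, cut at about 7.5% in these data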;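 note: red hydrolysis product quenches plate fluorescence so inhibitors raise well fluorescence; 0% = enzyme with DMSO and 100% = DMSO without enzyme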
dFosB act: activators of mouse delta FosB homodimer | P13346 | purified delta FosB, TAMRA-CDK5 oligo fluorescence polarization; percent of positive-control signal above neutral wells | activation, % at 25 µM | actives 0.99% (n = 340,000);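 active = mean activation above about 17%, with every replicate also reaching it, limit read from the data, passing the limit was not always enough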
IMP-1 inhibitor: blocks Pseudomonas aeruginosa IMP-1 metallo-beta-lactamase | actives 0.45% (n = 290,000) | inhibition, % at 5.6 µM | purified IMP-1, nitrocefin hydrolysis, epi-absorbance fluorescence;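 active = inhibition above the mean plus 3 SD of all compounds in the same screening run, cut at about 4.5% in these data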;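 note: 0% = IMP-1 with DMSO and 100% = DMSO wells lacking enzyme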
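System: Purified IMP-1 | Read-out basis: Percent enzyme inhibition | Controls: IMP-1 with DMSO as 0%, enzyme-free DMSO as 100% | Replicates: One well per compound | Doses: 5.6 µM nominal single concentration | Detection: Epi-absorbance fluorescence, 480 nm excitation, 530 nm emission | Incubation: 25 °C, 15 min preincubation, 25 min reaction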
m5-HT2A agonist: activates the mouse 5-HT2A serotonin receptor; P35363; CHO-K1 mHTR2A beta-arrestin complementation, luminescence; percent of 30 µM serotonin response; activation, % at 7.6 µM; actives 0.66% (n = 360,000); AID 624169;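 active = activation above a run cutoff, the mean activation of all tested compounds plus 3 SD, cut at about 14% in these data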;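 note: 0% = plate median of compound wells and 100% = 30 µM serotonin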
Target sequence (P35363 whole entry, looked up): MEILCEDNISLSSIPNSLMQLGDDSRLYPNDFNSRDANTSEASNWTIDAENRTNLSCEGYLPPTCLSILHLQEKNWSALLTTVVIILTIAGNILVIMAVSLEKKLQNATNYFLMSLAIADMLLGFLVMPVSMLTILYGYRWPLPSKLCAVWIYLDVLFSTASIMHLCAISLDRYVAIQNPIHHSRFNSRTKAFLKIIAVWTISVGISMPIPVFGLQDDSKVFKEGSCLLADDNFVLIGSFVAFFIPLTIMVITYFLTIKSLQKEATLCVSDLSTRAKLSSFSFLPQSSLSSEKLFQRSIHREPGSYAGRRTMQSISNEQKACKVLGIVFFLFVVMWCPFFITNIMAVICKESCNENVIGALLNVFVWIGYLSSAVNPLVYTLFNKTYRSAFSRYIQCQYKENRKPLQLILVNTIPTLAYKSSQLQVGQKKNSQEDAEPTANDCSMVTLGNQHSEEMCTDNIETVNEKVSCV
Numbers without * were called inactive; . = no result given; ! = not active in a repeat. Rows were chosen to be rich in hits. Some 2.5% of all compounds tested hit in one or more screens of this group.

SMILES | VIM-2 inhibitor | dFosB act | IMP-1 inhibitor | m5-HT2A agonist
Cc1c(OCC(=O)N[C@@H](Cc2ccccc2)C(=O)O)ccc2c1oc(=O)c1ccccc12 | 12* | -34 | -3 | 2
Cc1c(OCC(=O)NC(Cc2ccc(Cl)cc2)C(=O)O)ccc2c3c(c(=O)oc12)CCCC3 (stereo not drawn) | 1 | -20 | -4 | 4
Brc1ccc(C2=Nn3c(nnc3-c3ccncc3)SC2)cc1 | 9.2* | . | -3 | .
CCOC(=O)C1CCN(Cc2cccc(Oc3ccccc3)c2)CC1 | -2 | -5 | -2 | 14
Oc1c(Br)cc(Br)cc1C=Nc1cccnc1 | -1 | 1 | 28* | 1
CC(=O)Nc1c(C(=O)O)ccc(C)c1OCc1ccccc1 | . | 1 | . | -4
COc1cc(-c2nc(-c3ccc(NC(=O)c4ccc(Br)o4)cc3)no2)cc(OC)c1OC | -4 | 49* | 1 | 3
O=C(NCc1ccccc1Cl)C1CCCN(S(=O)(=O)c2cccc3nonc23)C1 (stereo not drawn) | -1 | 39* | -3 | 3
NC(=O)c1ccc(NC(=O)COC(=O)CCC2CCCC2)cc1 | . | . | . | -1
Cc1ccc(S(=O)(=O)N2CCN(C(=O)COC(=O)c3cccnc3Cl)CC2)c(C)c1 | . | -2 | . | 6
O=C(O)C1C2C=CC3(O2)C1C(=O)N1c2ccccc2C2OCCC2C13 (stereo not drawn) | 11* | -9 | 1 | 0
CCN(CC)CCCn1c2c(c(SCC(=O)Nc3ccc4c(c3)OCO4)nc1=O)CCC2 | . | 2 | . | -2
O=C(Nc1ccc(N2CCCC2)cc1)c1cc(Cl)ccc1Cl | -1 | 135* | -3 | -7
CCCc1nc2sc3c(SCC(=O)NCc4ccco4)ncnc3c2c2c1CCC2 | 1 | -34 | 15* | -1
CSc1ccccc1NC(=O)c1cc(-c2cccnc2)nc2ccc(Br)cc12 | -1 | 27* | 6.3* | -1
CC(C)OCCCNC(=O)c1cc2c(=O)n(C)c3ccccc3c2n1C | 10* | -23 | 0 | 1
CCOC(=O)C1CCCN(C2=NC(=O)/C(=C/c3ccc(O)c(OCC)c3)S2)C1 (stereo not drawn) | 8.9* | -21 | -1 | -4
COc1ccccc1/C=C\C(=O)NCC(=O)N/N=C/c1cccc(OC)c1O | -2 | 30* | -4 | 0
CNC(=O)c1cn2c3c(ccc(Cl)c3c1=O)OC(C)C2 (stereo not drawn) | . | -8 | . | -1
CSc1ccc2c(c1)C(N1CCN(C)CC1)Cc1ccccc1S2 (stereo not drawn) | 0 | 19*! | -4 | -8
O=[N+]([O-])c1cccc(-c2n[nH]c(=S)n2-c2ccccc2)c1 | -1 | . | -3 | .
COc1cc(/C=C2\SC(=S)N(C(Cc3ccccc3)C(=O)O)C2=O)ccc1O (stereo not drawn) | -2 | 18* | -5 | 0
CC1CCCN(c2ccc3nc4ccccc4c(=O)n3n2)C1 (stereo not drawn) | -4 | -13 | -2 | 1
CC(=O)NC(CC(=O)OCC(=O)Nc1ccc2c(c1)OCO2)c1ccccc1 (stereo not drawn) | -1 | -5 | -3 | 4
COc1cc(OC)cc(C(=O)c2c(C)c(C#N)c3ccccn23)c1 | 7.8* | -5 | -2 | 2
SMILES | VIM-2 inhibitor | dFosB act | IMP-1 inhibitor | m5-HT2A agonist
Cc1ccc(C)c(S(=O)(=O)N(C)c2ccc(OC(=O)C3CCN(C(=O)Nc4ccccc4)CC3)cc2)c1 | . | -8 | . | 2
CCOC(=O)Oc1c(OC)cc(C(=O)O[C@@H]2C[C@@H]3CN4CCc5c([nH]c6cc(OC)ccc56)[C@H]4C[C@@H]3[C@H](C(=O)OC)[C@H]2OC)cc1OC | . | 29* | . | 10
C=CCCC(=O)N1CCCC(Cc2cccc(Cl)c2)(C(=O)OCC)C1 (stereo not drawn) | -1 | -8 | 0 | 2
CCOC(=O)N=Nc1c(O)n(C)c2ccccc12 | 0 | -3 | -1 | 3
CCC(C)CN1C(=O)CSCC1(C)C(=O)NC(C)C (stereo not drawn) | . | . | . | -2
O=C(Nc1ccc(Br)cc1)C1CCCN(C2=NS(=O)(=O)c3ccccc32)C1 (stereo not drawn) | . | 13 | . | -8
O=C(O)C(c1ccccc1)N1C(=O)/C(=C\c2ccc(-c3ccccc3Cl)o2)SC1=S (stereo not drawn) | 0 | -16 | 9.4* | 0
O=C1CS/C(=C\[N+](=O)[O-])N1c1ccccc1 | 1 | 2 | 4.6* | 1
COc1cc(CNS(=O)(=O)c2ccc3c(c2)CC(C)N3C(C)=O)cc(OC)c1OC (stereo not drawn) | -2 | -6 | -3 | -1
c1ccc(CSc2ccc3nnc(-c4ccccn4)n3n2)cc1 | 11* | -16 | -1 | -8
CCOC(=O)c1[nH]c2ccc(F)cc2c1NC(=O)c1ccccc1C(=O)O | 9.8* | -2 | 3 | 8

High-throughput results from PubChem.
